From article PMC3064798 (Nucleic Acids Research, 2011)

Molecular target: T1, Vent(exo^−) polymerase (Thermococcus litoralis, UniProt P30317, D141A/DEL1082-1471/DEL495-1032/E143A)
T1 sequence (P30317 with tags, fused parts or gaps D141A/E143A/DEL495-1032/DEL1082-1471): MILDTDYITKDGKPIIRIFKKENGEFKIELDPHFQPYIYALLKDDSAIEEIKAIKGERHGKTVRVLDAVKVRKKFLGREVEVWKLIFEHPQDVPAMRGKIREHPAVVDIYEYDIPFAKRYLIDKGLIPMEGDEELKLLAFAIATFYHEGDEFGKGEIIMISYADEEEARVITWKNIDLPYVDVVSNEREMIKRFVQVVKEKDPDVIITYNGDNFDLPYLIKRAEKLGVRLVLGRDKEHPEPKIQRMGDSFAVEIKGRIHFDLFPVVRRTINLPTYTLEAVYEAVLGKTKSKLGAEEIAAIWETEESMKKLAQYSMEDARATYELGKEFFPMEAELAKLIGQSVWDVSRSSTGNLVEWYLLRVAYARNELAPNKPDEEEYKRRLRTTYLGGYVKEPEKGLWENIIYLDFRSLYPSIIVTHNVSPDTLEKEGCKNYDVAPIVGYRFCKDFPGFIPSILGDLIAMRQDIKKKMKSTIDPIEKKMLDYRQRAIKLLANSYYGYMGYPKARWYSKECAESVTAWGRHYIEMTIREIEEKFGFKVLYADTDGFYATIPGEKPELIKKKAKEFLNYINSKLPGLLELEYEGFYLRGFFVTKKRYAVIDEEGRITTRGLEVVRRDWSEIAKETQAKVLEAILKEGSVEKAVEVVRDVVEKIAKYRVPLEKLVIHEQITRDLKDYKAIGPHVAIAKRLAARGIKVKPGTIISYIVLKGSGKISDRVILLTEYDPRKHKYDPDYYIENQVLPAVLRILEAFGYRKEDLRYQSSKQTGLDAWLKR
Assay: Nucleotide selectivity
Assay type: biochemical
Settings: against a 'G' template base
Method in brief: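 Base discrimination was measured by PEP assay. OligoTemplate-4 was replaced with 40 nM oligoTemplate-2 or oligoTemplate-5 to give mismatched template bases. For the T—G mismatch, 5 nM BODIPY-FL primer-3 was hybridised to 40 nM oligoTemplate-8. The selectivity ratio is the mismatched IC50 divided by the matched IC50.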

## CC(C)C(OCc1cn([C@H]2C[C@H](O)[C@@H](COP(=O)(O)OP(=O)(O)OP(=O)(O)O)O2)c(=O)[nH]c1=O)c1ccccc1[N+](=O)[O-] (mixture of isomers) [dU.III, 5-[1-(2-Nitrophenyl)-2-methyl-propyloxy]methyl-2'-deoxyuridine-5’-triphosphate]
  Selectivity ratio (mismatched IC50/matched IC50): poorly extending the primer before revealing inhibitory effects
